Most compounds without a hit are left out; they make up all but 2.5% or so of the library.
TCR CD3 inh: blocks the human TCR-CD3 interaction; 0.37% of 360,000 active; AID 651800; TAMRA-labeled TCR probe fluorescence, biochemical; inhibition, % at 9.4 µM; in the data active means inhibition above about 19%;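 further: recombinant mutant TCR 2C K166C tagged with TAMRA read by polarization; 0% = receptor in buffer alone and 100% = receptor with positive control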
mABHD4 FP: inhibitors of mouse ABHD4; Q8VD66; purified mABHD4, FP-Rh probe fluorescence polarization; inhibition, % at 8.92 µM; 0.54% of 370,000 active; AID 720543;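 active means inhibition exceeding the mean over every tested compound plus 3 SD, cut at about 30% in these data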;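 further: 0% = plate median of compound wells and 100% = S159A mutant with DMSO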
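system = mouse ABHD4 enzyme, wild type | medium = HEPES pH 7.0, NaCl, Pluronic buffer | also added = FP-Rh probe | incubation = Enzyme–compound pre-incubation 45 min, then probe 60 min, both 25 °C | technique = fluorescence polarization, excitation 525 nm, emission 598 nm, BODIPY TMR filters | controls = S159A mutant high control, sample median low control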
SIAE primary: blocks human sialic acid acetylesterase. Q9HAT2. SIAE FP-Rh probe binding, fluorescence polarization. inhibition, % at 9.66 µM. 0.69% of 370,000 active. AID 1053197;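 active means inhibition above a cutoff: mean of compounds within the control limits plus 3 SD of those, cut at about 17% in these data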;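 further: 0% = plate median of compound wells and 100% = probe without SIAE protein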
PRMT1 FP inh: blocks human protein arginine methyltransferase 1. Q99873. recombinant PRMT1, activity-based probe fluorescence polarization. inhibition, % at 2.79 µM. 1.3% of 370,000 active. AID 652257;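 active means inhibition above about 21% made by adding two undisclosed values, limit read from the data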
HTRA1 inh: HTRA1 (human) protease inhibition. recombinant HTRA1, FP-rhodamine activity-based probe, fluorescence polarization. inhibition, % at 5.96 µM. 0.5% of 340,000 active; in the data active means inhibition above about 36%;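 further: 0% = enzyme with DMSO and 100% = wells lacking enzyme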
Target sequence (Q92743 whole entry, looked up): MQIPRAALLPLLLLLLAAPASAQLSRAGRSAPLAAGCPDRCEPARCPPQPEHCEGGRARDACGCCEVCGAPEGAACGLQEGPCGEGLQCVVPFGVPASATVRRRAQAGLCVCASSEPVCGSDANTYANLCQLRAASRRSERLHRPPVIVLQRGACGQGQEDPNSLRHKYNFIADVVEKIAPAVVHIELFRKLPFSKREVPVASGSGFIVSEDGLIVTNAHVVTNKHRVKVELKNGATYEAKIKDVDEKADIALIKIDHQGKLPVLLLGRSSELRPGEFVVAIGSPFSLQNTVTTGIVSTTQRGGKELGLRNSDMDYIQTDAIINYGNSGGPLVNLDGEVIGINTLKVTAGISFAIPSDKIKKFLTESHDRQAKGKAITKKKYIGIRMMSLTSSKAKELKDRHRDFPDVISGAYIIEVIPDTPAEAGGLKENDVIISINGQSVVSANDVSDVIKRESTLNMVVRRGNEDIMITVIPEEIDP
PRMT1 inh conf: PRMT1 (human) inhibition, FP confirmation | shares compounds with PRMT1 FP inh | recombinant His-PRMT1, activity-based probe fluorescence polarization | inhibition, % at 2.79 µM | 42% of 3,300 active | AID 687036;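 active means mean inhibition across replicates above the hit cutoff derived for the earlier primary screen, cut at about 22% in these data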
* hit, by the source's call.

Results for O=C(CCC(=O)Nc1ccc(F)cc1)N/N=C/c1ccc(O)cc1O ?
TCR CD3 inh: -3.0; mABHD4 FP: 0.4; SIAE primary: -1.9; PRMT1 FP inh: -1.0; HTRA1 inh: -4.7

How did O=C(c1cccc(C(F)(F)F)c1)N1CC[C@H]2[C@H](CCCN2Cc2ccccc2)C1 do in these assays?
mABHD4 FP: 0.1; SIAE primary: -1.2; PRMT1 FP inh: 0.7

Results for C[C@H]1[C@@H](OC(=O)NCc2cccs2)CC[C@@]23CCCN2C(=O)CCC[C@@H]13 ?
mABHD4 FP: 1.6; SIAE primary: -2.1; PRMT1 FP inh: -1.1

What do the screens show for `CCOC(=O)c1ccc(-n2c(CCC(=O)O)ccc2-c2cccs2)cc1`?
TCR CD3 inh: 1.1; mABHD4 FP: 2.0; SIAE primary: 3.9; PRMT1 FP inh: 46.8*; HTRA1 inh: -10.7; PRMT1 inh conf: 6.5

What do the screens show for `O=C1CS/C(=C\S(=O)(=O)c2ccc(Cl)cc2)N1`?
TCR CD3 inh: -4.8; mABHD4 FP: 9.9; SIAE primary: -0.5; PRMT1 FP inh: 31.5*; HTRA1 inh: -3.7; PRMT1 inh conf: 22.4*

What do the screens show for `CCCc1c(C(=O)N/N=C(\C)c2ccccc2O)nnn1-c1nonc1N`?
TCR CD3 inh: 5.5; mABHD4 FP: 5.8; SIAE primary: 3.0; PRMT1 FP inh: -2.8; HTRA1 inh: 21.4

Results for COc1ccc(Cl)cc1C(=O)NNC(=O)C1COc2ccccc2O1 (centres undefined) ?
TCR CD3 inh: 4.6; mABHD4 FP: -2.7; SIAE primary: 4.2; PRMT1 FP inh: -3.1; HTRA1 inh: 6.1

Results for COc1cccc(-c2nc(=S)c3c(n2Cc2ccco2)CCCC3)c1 ?
TCR CD3 inh: -4.0; mABHD4 FP: -5.8; SIAE primary: -10.1; PRMT1 FP inh: 26.2*; HTRA1 inh: -17.9; PRMT1 inh conf: 0.6

Results for C/C(C=NNC(=O)CSc1nnc(-c2ccc(Cl)cc2)n1-c1ccccc1)=C\c1ccccc1 ?
mABHD4 FP: -5.4; SIAE primary: -4.6; PRMT1 FP inh: -5.3

How did COc1ccc2[nH]c(C)c(CCN(Cc3cccs3)C(=S)Nc3ccccc3)c2c1 do in these assays?
TCR CD3 inh: -0.5; mABHD4 FP: 8.9; SIAE primary: 3.3; PRMT1 FP inh: 28.8*; HTRA1 inh: 10.4; PRMT1 inh conf: 11.1

What do the screens show for `Cc1nn(CCC(=O)NNC(=O)Nc2ccc(F)cc2)c(C)c1[N+](=O)[O-]`?
mABHD4 FP: -0.1; SIAE primary: -0.9; PRMT1 FP inh: -1.9

What do the screens show for `CCOC(=O)CN1C(=O)S/C(=C/c2ccco2)C1=O`?
TCR CD3 inh: 5.7; mABHD4 FP: 13.5; SIAE primary: -1.6; PRMT1 FP inh: 6.5; HTRA1 inh: -3.7

What do the screens show for `Cc1cnc(NC(=O)CSc2nnc(COc3c(C)cccc3C)o2)s1`?
TCR CD3 inh: -10.3; mABHD4 FP: 1.4; SIAE primary: 3.8; PRMT1 FP inh: 38.3*; HTRA1 inh: 3.4; PRMT1 inh conf: -4.6

Results for Cn1nnnc1Sc1ncnc2scc(-c3ccc[nH]3)c12 ?
TCR CD3 inh: -4.0; mABHD4 FP: 9.8; SIAE primary: 0.0; PRMT1 FP inh: 30.9*; HTRA1 inh: -5.2; PRMT1 inh conf: 2.0

How did CC(=O)NC1=NC(=O)/C(=C/c2cc(C)n(-c3ccc(NC(C)=O)cc3)c2C)S1 do in these assays?
TCR CD3 inh: 0.5; mABHD4 FP: -1.0; SIAE primary: -5.8; PRMT1 FP inh: 32.1*; HTRA1 inh: -1.2; PRMT1 inh conf: -8.9

What do the screens show for `O=c1c2ccccc2sn1-c1cccc(Cl)c1`?
TCR CD3 inh: 1.6; mABHD4 FP: 4.2; SIAE primary: -6.8; PRMT1 FP inh: 82.4*; HTRA1 inh: 0.5; PRMT1 inh conf: 83.8*

How did COc1ccccc1CNC(=O)C1CCCN(S(=O)(=O)c2cccs2)C1 (centres undefined) do in these assays?
TCR CD3 inh: 3.4; mABHD4 FP: 2.8; SIAE primary: -8.9; PRMT1 FP inh: 3.9; HTRA1 inh: 3.6

Results for O=C1O[C@@H](c2ccc(O)cc2)Cc2cccc(O)c21 ?
TCR CD3 inh: 0.4; mABHD4 FP: 0.6; SIAE primary: 0.3; PRMT1 FP inh: -3.9; HTRA1 inh: 0.6

How did COc1ccc(CCN2C(=O)CC(NC34CC5CC(CC(C5)C3)C4)C2=O)cc1OC (centres undefined) do in these assays?
TCR CD3 inh: -5.8; mABHD4 FP: 2.6; SIAE primary: -5.4; PRMT1 FP inh: 66.6*; HTRA1 inh: -1.1; PRMT1 inh conf: 1.7

How did NC(=O)c1ccc(SCC(=O)OCC(=O)NC2CCCCCCC2)c([N+](=O)[O-])c1 do in these assays?
TCR CD3 inh: -1.4; mABHD4 FP: 9.8; SIAE primary: 1.4; PRMT1 FP inh: 65.2*; HTRA1 inh: 2.8; PRMT1 inh conf: 29.9*

How did COC(=O)[C@]12C[C@H](CC(=O)N3CCCC3)C(=O)N(Cc3ccccc3)C1=C[C@H](C(C)(C)C)O[C@@H]2C do in these assays?
TCR CD3 inh: 1.4; mABHD4 FP: 9.9; SIAE primary: -3.4; PRMT1 FP inh: 0.1

How did O=C(C1CCCN1S(=O)(=O)c1ccc([N+](=O)[O-])cc1)N1CCN(c2ccccc2)CC1 (centres undefined) do in these assays?
mABHD4 FP: -3.0; SIAE primary: -2.4; PRMT1 FP inh: 3.1

How did NC(=O)C1CCN(C2CC(=O)N(c3ccc(F)c(Cl)c3)C2=O)CC1 (centres undefined) do in these assays?
TCR CD3 inh: 3.0; mABHD4 FP: 5.6; SIAE primary: -3.8; PRMT1 FP inh: 29.9*; HTRA1 inh: 2.9; PRMT1 inh conf: 9.2

What do the screens show for `O=C1CCCC2=C1Sc1ccc(Cl)cc1N2`?
TCR CD3 inh: -2.2; mABHD4 FP: 4.5; SIAE primary: 6.7; PRMT1 FP inh: 9.0; HTRA1 inh: 13.4

How did CCOC(=O)[C@@]12CCCC=C1N(CCc1ccc(Cl)cc1)C(=O)[C@H]2CC(=O)NCc1cccc(C(F)(F)F)c1 do in these assays?
mABHD4 FP: -8.2; SIAE primary: -2.8; PRMT1 FP inh: -0.4

What do the screens show for `CC(=O)Nc1ccc2ccccc2c1`?
HTRA1 inh: 7.8

What do the screens show for `O=C1CSC(=S)N1/N=C/c1ccc2c(c1)OCCO2`?
TCR CD3 inh: -4.7; mABHD4 FP: -3.8; SIAE primary: -3.5; PRMT1 FP inh: 27.4*; HTRA1 inh: 2.5; PRMT1 inh conf: 10.2

Results for COC(=O)C1CN(Cc2cn(Cc3ccc(Cl)cc3)nn2)CCS(=O)(=O)N1Cc1ccc(C)cc1 (centres undefined) ?
mABHD4 FP: -5.3; SIAE primary: 0.1; PRMT1 FP inh: 1.8

What do the screens show for `O=C(CCCCCn1c(SCc2ccncc2)nc2ccccc2c1=O)NCc1ccco1`?
TCR CD3 inh: 4.8; mABHD4 FP: 2.4; SIAE primary: 0.9; PRMT1 FP inh: 46.5*; HTRA1 inh: -9.4; PRMT1 inh conf: 8.8

What do the screens show for `Cc1cccc(C)c1Nc1n[nH]c(=S)s1`?
TCR CD3 inh: 5.7; mABHD4 FP: 0.5; SIAE primary: 11.3; PRMT1 FP inh: 31.9*; HTRA1 inh: 1.4; PRMT1 inh conf: 8.0

What do the screens show for `CC(C)[C@H]1/C(=C/C2CC2)N2C(=O)C[C@H](c3cccc(C(F)(F)F)c3)N=C2N1Cc1ccc2c(c1)OCO2`?
mABHD4 FP: -4.7; SIAE primary: 5.7; PRMT1 FP inh: -4.6
